Measured values collected from several papers.
Compare with care: the assays were run in different laboratories.
Observed: cell growth or viability

Structure (SMILES)	cell line	method	time	quantity	result
CCNCCCn1c2c(c3cc(OC)c(OC)cc3c1=O)C(=O)c1cc3c(nc1-2)OCO3	RD-ES	MTS	72 h	IC50	0.02 µM
Cc1nc(Nc2ccc3c(c2)/C(=C/c2ccccc2)C(=O)N3Cc2ccccc2)c2ccccc2n1	B16	MTT	–	IC50	15.1 µM
Nc1ccc(/C=C/C(=O)N2CCc3c(oc4c(-c5ccc(F)cc5)cc(-c5ccc(C(=O)N6CCC(F)(F)CC6)nn5)cc34)C2)cn1	BXPC-3	CCK-8	72 h	IC50	> 20 µM
Cc1sc2c(c1C)C(c1ccc(Cl)cc1)=N[C@@H](CC(=O)NCCCCCCCCNC(=O)COc1cccc3c1C(=O)N(C1CCC(=O)NC1=O)C3=O)c1nnc(C)n1-2 (stereo partly shown)	BXPC-3	ATP luminescence	–	IC50	0.27 µM
COc1cc2c3c(n(CCCNCCO)c(=O)c2cc1OC)-c1nc2c(cc1C3=O)OCO2	RD-ES	MTS	72 h	IC50	0.022 µM
Nc1ccc(/C=C/C(=O)N2CCc3c(oc4c(-c5ccc(F)cc5)cc(-c5ccc(C(=O)N6CCOCC6)nn5)cc34)C2)cn1	BXPC-3	CCK-8	72 h	IC50	> 20 µM
O=C(O)c1ccccc1Nc1cccc(C(F)(F)F)c1	BXPC-3	SRB	48 h	GI50	> 30 µM
C=CC(=O)NC1CCN(c2ncc3ncnc(Nc4ccc(Oc5ccc6c(c5)ncn6C)c(C)c4)c3n2)CC1	NCI-H2172	–	–	EC50	6.65 µM
COc1cc2c3c(n(CCCN4CCOCC4)c(=O)c2cc1OC)-c1nc2c(cc1C3=O)OCO2	RD-ES	MTS	72 h	IC50	0.608 µM
C=CC(=O)c1cccnc1Nc1cccc(C(F)(F)F)c1	BXPC-3	SRB	48 h	GI50	17.5 µM
Cc1nc(Nc2ccc3c(c2)C(C)(C)C(=O)N3)c2ccccc2n1	B16	MTT	–	IC50	14.8 µM
O=C(O)c1cccnc1Nc1cccc(C(F)(F)F)c1	BXPC-3	SRB	48 h	GI50	> 30 µM
Cc1nc(Nc2ccc3c(c2)/C(=C/c2ccccc2Cl)C(=O)N3)c2ccccc2n1	B16	MTT	–	IC50	3.34 µM
